Tested on: Mouse plasma protein binding, RED dialysis, LC/MS/MS
Assay: fraction bound to mouse plasma proteins – biochemical, rapid equilibrium dialysis, LC/MS/MS, ADME assay, late-stage follow-up (AID 1937)
Conditions: stronger effect = higher value
Method in brief: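 Assay system: mouse plasma in RED dialysis device; Measured by: LC/MS/MS of both dialysis chambers; Measure: percent bound, from buffer-to-plasma concentration ratio; Dosing: two final plasma concentrations, 1 µM and 10 µM, with 0.1% DMSO; Buffer or medium: Isotonic phosphate-buffered saline, pH 7.4, as dialysis buffer; Timing: dialysis for 4 h at 37 °C with shaking.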

- plasma protein bound (at 1 µM): 99.8%
- plasma protein bound (bound, at 10 µM): 99.8%
SMILES: CC1Cc2cc(S(=O)(=O)N3CCN(c4ccc(Cl)cc4)CC3)ccc2N1C(=O)C1CC1 (configuration not stated)

— PubChem BioAssay AID1937 (Sanford-Burnham Center for Chemical Genomics, 2009)
